Results as given in ChEMBL document CHEMBL1135187, “The synthesis and effect of fluorinated chalcone derivatives on nitric oxide production” (Bioorg Med Chem Lett, 2002).

Assays:
[1] = biological target: T1, Nitric oxide synthase, inducible (Mus musculus) (UniProt P29477); assay: Percent inhibition of Nitrite accumulation at a concentration of 10 uM was determined in RAW 264.7 cells; assay type: functional, cell-based
T1 sequence (whole entry): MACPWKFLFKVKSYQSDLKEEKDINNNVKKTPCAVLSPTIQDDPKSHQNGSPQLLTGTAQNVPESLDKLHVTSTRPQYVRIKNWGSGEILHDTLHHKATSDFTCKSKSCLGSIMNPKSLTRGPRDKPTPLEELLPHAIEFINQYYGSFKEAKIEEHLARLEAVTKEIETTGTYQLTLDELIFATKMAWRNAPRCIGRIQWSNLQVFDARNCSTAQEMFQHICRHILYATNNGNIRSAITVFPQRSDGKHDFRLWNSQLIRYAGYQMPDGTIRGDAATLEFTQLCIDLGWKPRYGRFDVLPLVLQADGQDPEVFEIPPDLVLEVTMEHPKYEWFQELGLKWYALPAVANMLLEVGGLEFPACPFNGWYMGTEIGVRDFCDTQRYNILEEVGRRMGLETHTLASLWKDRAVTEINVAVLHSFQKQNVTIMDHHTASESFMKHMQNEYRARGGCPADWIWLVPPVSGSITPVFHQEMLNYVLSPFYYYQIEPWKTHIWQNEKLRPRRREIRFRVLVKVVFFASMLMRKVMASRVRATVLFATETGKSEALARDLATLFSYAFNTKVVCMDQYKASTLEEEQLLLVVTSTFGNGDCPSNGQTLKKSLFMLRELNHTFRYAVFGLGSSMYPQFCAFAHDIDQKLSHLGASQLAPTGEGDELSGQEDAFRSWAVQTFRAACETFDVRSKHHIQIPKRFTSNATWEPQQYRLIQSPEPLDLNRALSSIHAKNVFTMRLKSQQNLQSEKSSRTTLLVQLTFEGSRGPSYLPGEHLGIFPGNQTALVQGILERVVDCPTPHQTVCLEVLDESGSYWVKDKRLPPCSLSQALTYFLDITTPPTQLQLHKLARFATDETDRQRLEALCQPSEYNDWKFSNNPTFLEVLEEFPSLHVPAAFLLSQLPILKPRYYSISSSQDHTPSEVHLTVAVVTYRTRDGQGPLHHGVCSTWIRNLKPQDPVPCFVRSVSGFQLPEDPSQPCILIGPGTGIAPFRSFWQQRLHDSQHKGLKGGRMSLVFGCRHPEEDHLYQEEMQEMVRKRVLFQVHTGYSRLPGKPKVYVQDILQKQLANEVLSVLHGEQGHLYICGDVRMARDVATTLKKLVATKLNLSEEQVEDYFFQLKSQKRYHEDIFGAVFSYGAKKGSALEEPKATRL
Outline: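 Nitrite accumulation measured in RAW 264.7 cells at 2 × 10⁶/mL stimulated with E. coli LPS, with compound at 10 µM or vehicle, 37 °C, 20 h. Nitrite read fluorometrically against a sodium nitrite standard curve. Reported as mean±SEM % inhibition (n=6). One-way ANOVA followed by Dunnett's test.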

[2] = biological target: T2, Nitric oxide synthase, inducible (Mus musculus, UniProt P29477); assay: Inhibitory concentration required to produce 50% inhibition of the response was determined; range-0.150.47 uM; assay type: functional
T2 sequence (P29477 whole entry): T1 sequence (whole entry)
Outline: (§1)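 Murine RAW 264.7 macrophages (DMEM, 10% FBS, 2 mM L-glutamine, penicillin/streptomycin) at 2 × 10⁶/mL co-incubated with E. coli LPS and test compound or vehicle, 37 °C, 20 h. Nitrite in the medium measured fluorometrically against a sodium nitrite standard curve. IC50 calculated from at least four significant concentrations and reported with 95% confidence limits. MTT reduction used to check cytotoxicity.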

[3] = biological target: T2, Nitric oxide synthase, inducible; assay: Inhibitory concentration required to produce 50% inhibition of the response was determined; range-0.541.16 uM; assay type: functional; outline: as §1
[4] = biological target: T2, Nitric oxide synthase, inducible; assay: Inhibitory concentration required to produce 50% inhibition of the response was determined; range-0.461.81 uM; assay type: functional; outline: as §1
[5] = biological target: T2, Nitric oxide synthase, inducible; assay: Inhibitory concentration required to produce 50% inhibition of the response was determined; range-0.811.70 uM; assay type: functional; outline: as §1
[6] = biological target: T2, Nitric oxide synthase, inducible; assay: Inhibitory concentration required to produce 50% inhibition of the response was determined; assay type: functional; outline: as §1
[7] = biological target: T2, Nitric oxide synthase, inducible; assay: Inhibitory concentration required to produce 50% inhibition of the response was determined; range-0.431.12 uM; assay type: functional; outline: as §1
[8] = biological target: T2, Nitric oxide synthase, inducible; assay: Inhibitory concentration required to produce 50% inhibition of the response was determined; range-0.431.85 uM; assay type: functional; outline: as §1

inhibition [1] [%]	Compound	also measured
73.7	COc1cc(OC)c(OC)cc1/C=C/C(=O)c1ccccc1C(F)(F)F	IC50 [2]: 280 nM
75	COc1cc(OC)c(/C=C/C(=O)c2cccc(C(F)(F)F)c2)c(OC)c1	IC50 [3]: 1840 nM
59	COc1cc(OC)c(/C=C/C(=O)c2ccc(F)cc2F)c(OC)c1	–
43.6	COc1cc(OC)c(/C=C/C(=O)c2ccc(C(F)(F)F)cc2)c(OC)c1	–
49.3	COc1cc(OC)c(OC)cc1/C=C/C(=O)c1ccc(C(F)(F)F)cc1	–
52.4	COc1ccc(/C=C/C(=O)c2ccc(F)cc2F)cc1OC	–
46.8	COc1ccc(/C=C/C(=O)c2ccc(C(F)(F)F)cc2)c(OC)c1	–
77.5	COc1ccc(/C=C/C(=O)c2ccccc2C(F)(F)F)c(OC)c1	IC50 [4]: 840 nM
55.7	COc1ccc(/C=C/C(=O)c2ccc(F)cc2)c(OC)c1	–
60.1	COc1ccc(OC)c(/C=C/C(=O)c2ccc(C(F)(F)F)cc2)c1	–
55.8	COc1cc(/C=C/C(=O)c2ccc(C(F)(F)F)cc2)cc(OC)c1OC	–
63.9	COc1cc(OC)c(/C=C/C(=O)c2ccc(F)cc2)c(OC)c1	–
26.7	COc1cc(OC)c(OC)cc1/C=C/C(=O)c1cccc(C(F)(F)F)c1	–
76.3	COc1cc(OC)c(/C=C/C(=O)c2ccccc2C(F)(F)F)c(OC)c1	IC50 [5]: 1020 nM
94.1	COc1cc(/C=C/C(=O)c2ccc(F)cc2)cc(OC)c1OC	IC50 [6]: 30 nM
81.7	COc1cc(OC)c(OC)cc1/C=C/C(=O)c1ccc(F)cc1F	IC50 [7]: 640 nM
99	COc1ccc(OC)c(/C=C/C(=O)c2ccccc2C(F)(F)F)c1	IC50 [8]: 910 nM
